Results on two compounds are retold here after ChEMBL document CHEMBL1148175, “Immunostimulant agents from Andrographis paniculata” (1993).

Common to all, as to format: functional
For assay [1], the system named is Mus musculus. Kind of assay: Immunostimulant activity in sheep RBC-immunized BALB/c albino mouse assessed as hemolytic plaque-forming cells per 10^5 spleen cells at 4 mg/kg, ip administered on day 7 and 3 prior to immunization measured after 5 days. The following applies: route intraperitoneal. The method, boiled down: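 Following ip dosing on days -7 and -3 and ip SRBC (1×10^8) on day 0, splenic hemolytic plaques counted on day 5 by Jerne-Nordin technique, duplicate per mouse. Group means expressed as PFC/10^5 spleen cells. Three experiments with four animals each; Student's t-test.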

In assay [2] the test system is Mus musculus. Kind of assay: Nonspecific immunostimulant activity in sheep RBC-immunized BALB/c albino mouse assessed as macrophage migration index at 4 mg/kg, ip administered on day 7 and 3 prior to immunization measured after 18 to 24 hrs. The note with it: route intraperitoneal. The procedure, abridged:
(§1)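 Peritoneal exudate cells from dosed mice (oral daily 7 days, or ip on days -7 and -3) packed in microhematocrit capillaries and allowed to migrate 18-24 h in a migration chamber. MMI = ratio of migration areas, control vs. treated animals. Two experiments, four mice each.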

Assay [3] relates to Mus musculus. Briefly: Nonspecific immunostimulant activity in sheep RBC-immunized BALB/c albino mouse assessed as [3H]thymidine uptake by splenic lymphocytes at 4 mg/kg, ip administered on day 7 and 3 prior to immunization by liquid scintillation counting. The note with it: route intraperitoneal. The method, boiled down:
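Spleen cells from ip-treated mice (days -7, -3) at 1.5×10^6 cells/ml in complete RPMI-1640 with fetal calf serum, cultured in triplicate 3 days at 37° under 5% CO2, then pulsed 18 h with 1 μCi 3H-thymidine. Incorporation counted by scintillation, reported as cpm ± SD.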

Assay [4] concerns Mus musculus. Briefly: Nonspecific immunostimulant activity in sheep RBC-immunized BALB/c albino mouse assessed as phagocytosis of [14C] leucine labeled Escherichia coli at 4 mg/kg, ip administered on day 7 and 3 prior to immunization. The note with it: route intraperitoneal. The procedure, abridged: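 Peritoneal macrophages from mice dosed ip on days -7 and -3 incubated in vitro with E. coli labelled with 14C-leucine (sp. act. 190 mCi/mmol). Uptake expressed as percentage incorporation of 14C-leucine. Three experiments, four animals each.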

Assay [5] has as its system Mus musculus. Kind of assay: Immunostimulant activity in sheep RBC-immunized BALB/c albino mouse assessed as hemagglutininating antibody titer at 1 mg/kg, po administered daily for 7 days by microtiter hemagglutinination technique. The procedure, abridged: (§2)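 Compound dissolved in 0.05 M phosphate buffer pH 7.2 with 0.1 M NaCl, given orally daily for 7 days or ip on days -7 and -3, then ip immunization with 1×10^8 SRBC. Serum from retro-orbital bleed on day 5; twofold dilutions mixed with 1% SRBC, 1.5-2 h at room temperature. Titer = reciprocal of highest dilution giving 50% agglutination. Two experiments, four mice each.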

Assay [6] relates to Mus musculus. Kind of assay: Immunostimulant activity in sheep RBC-immunized BALB/c albino mouse assessed as macrophage migration index at 1 mg/kg, po administered daily for 7 days measured after 18 to 24 hrs. The method, boiled down: as §1
For assay [7], the system named is Mus musculus. Kind of assay: Immunostimulant activity in sheep RBC-immunized BALB/c albino mouse assessed as hemagglutininating antibody titer at 4 mg/kg, ip administered on day 7 and 3 prior to immunization measured after 5 days by microtiter hemagglutinination technique. The note with it: route intraperitoneal. The procedure, abridged:
as §2

Assay [8] deals with Mus musculus. Briefly: Immunostimulant activity in sheep RBC-immunized BALB/c albino mouse assessed as delayed-type hypersensitivity response-related right foot pad thickness at 4 mg/kg, ip administered on day 7 and 3 prior to immunization measured after 5 days relative to non-immunized foot pad thickness. The following applies: route intraperitoneal. The procedure, abridged: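 Mice (BALB/c, either sex, 20-22 g; four per group) immunized ip with 1×10^8 SRBC on day 0; on day 5 challenged with 1×10^8 SRBC (50 μl) in right foot pad. Foot pad thickness read 24 h later; reaction in mm = right (SRBC) minus PBS-injected pad. Compound in PBS pH 7.2 given ip on days -7 and -3. Student's t-test.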

SMILES strings stand for the structures.

Consider `C=C1CC[C@@H]2[C@](C)(CO)[C@H](O)CC[C@@]2(C)[C@@H]1C/C=C1/C(=O)OC[C@H]1O` [ANDROGRAPHOLIDE], for which the Activity was found to be 128 in the assay on Mus musculus [1]; 2.84 in the assay on Mus musculus [2]; 6486 cpm in the assay on Mus musculus [3]; 55.56% with Mus musculus [4]; 1280 in the assay on Mus musculus [5]; 1.6 in the assay with Mus musculus [6]. Besides, the Activity came to 1536 in the assay on Mus musculus [7] and 2.5 mm in the assay with Mus musculus [8].
Turning to `C=C1CC[C@@H]2[C@](C)(CO[C@@H]3O[C@H](CO)[C@@H](O)[C@H](O)[C@H]3O)CCC[C@@]2(C)[C@@H]1CCC1=CCOC1=O` [NEOANDROGRAPHOLIDE], the Activity with Mus musculus [2] is reported as 2.51; with Mus musculus [5], 1365.33; with Mus musculus [6], 1.9; in the assay on Mus musculus [7] it was 1638.4.
